Experimental data as given in ChEMBL document CHEMBL1131132, “Acetylcholinesterase inhibitors: synthesis and structure-activity relationships of omega-[N-methyl-N-(3-alkylcarbamoyloxyphenyl)- methyl]aminoalkoxyheteroaryl derivatives” (J Med Chem, 1998).

Tests used:
[1] = target: Cholinesterases; ACHE & BCHE (Homo sapiens) (UniProt P06276+P22303); test: It is the ratio of IC50 for butyrl cholinesterase (BuChE ) to that of acetylcholinesterase (AChE); type: protein assay
Outline: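 Ellman method, 0.1 M phosphate pH 8.0, 340 µM DTNB. AChE: human erythrocyte 0.035 unit/mL, 550 µM acetylthiocholine. BuChE: human serum 0.035 unit/mL, 550 µM butyrylthiocholine.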

Acetylcholinesterase = target: T1, Acetylcholinesterase (Rattus norvegicus, UniProt P37136); test: Inhibitory concentration against rat brain acetylcholinesterase AChE
T1 sequence (P37136 whole entry): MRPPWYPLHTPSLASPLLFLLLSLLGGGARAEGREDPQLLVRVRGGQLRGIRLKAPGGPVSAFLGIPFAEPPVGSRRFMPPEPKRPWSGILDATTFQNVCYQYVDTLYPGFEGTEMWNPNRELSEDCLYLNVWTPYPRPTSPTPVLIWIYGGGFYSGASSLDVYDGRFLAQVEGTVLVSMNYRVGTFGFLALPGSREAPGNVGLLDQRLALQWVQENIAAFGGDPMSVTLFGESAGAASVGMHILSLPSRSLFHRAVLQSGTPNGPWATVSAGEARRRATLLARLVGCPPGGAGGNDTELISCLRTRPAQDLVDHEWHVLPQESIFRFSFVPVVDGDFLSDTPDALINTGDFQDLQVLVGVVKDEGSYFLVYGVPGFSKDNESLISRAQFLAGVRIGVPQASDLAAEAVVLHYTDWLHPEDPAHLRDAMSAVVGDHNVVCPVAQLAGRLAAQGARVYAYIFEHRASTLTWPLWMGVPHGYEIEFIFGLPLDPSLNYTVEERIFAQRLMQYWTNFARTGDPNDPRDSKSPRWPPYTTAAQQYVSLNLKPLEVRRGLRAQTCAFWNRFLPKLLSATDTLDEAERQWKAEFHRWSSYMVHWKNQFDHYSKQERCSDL
Outline: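 Adult Wistar rat cerebral cortex, stored frozen, homogenized 1:200 w/v in 25 mM phosphate pH 7.4, warmed 37 °C 5 min, spun 50000g 15 min at 4 °C; pellet resuspended as AChE-enriched fraction. Compound in PBS pH 7.4 with tritiated ACh (final 0.4 mM), 15 min at 37 °C; stopped with chloroacetic acid/NaCl/NaOH; ³H-acetate extracted into isoamyl alcohol/toluene, scintillation counted.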

Chain of Cholinesterases; ACHE & BCHE (Homo sapiens) (P06276 whole entry, looked up): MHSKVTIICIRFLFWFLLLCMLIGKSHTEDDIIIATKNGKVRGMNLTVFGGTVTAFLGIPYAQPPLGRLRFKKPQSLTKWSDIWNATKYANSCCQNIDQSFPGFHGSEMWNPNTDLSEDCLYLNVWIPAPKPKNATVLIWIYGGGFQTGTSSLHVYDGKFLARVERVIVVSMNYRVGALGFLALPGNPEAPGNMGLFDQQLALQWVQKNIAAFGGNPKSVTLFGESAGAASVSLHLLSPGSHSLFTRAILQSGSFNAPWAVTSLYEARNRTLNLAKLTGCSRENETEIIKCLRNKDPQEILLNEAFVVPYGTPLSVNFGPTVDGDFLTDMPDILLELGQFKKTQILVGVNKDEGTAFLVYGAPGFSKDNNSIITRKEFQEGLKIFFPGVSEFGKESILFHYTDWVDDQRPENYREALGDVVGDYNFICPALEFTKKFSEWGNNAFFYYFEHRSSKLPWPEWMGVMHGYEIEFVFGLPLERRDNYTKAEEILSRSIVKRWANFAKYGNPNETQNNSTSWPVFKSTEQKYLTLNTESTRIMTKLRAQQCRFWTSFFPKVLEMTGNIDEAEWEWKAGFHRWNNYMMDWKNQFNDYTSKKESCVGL
Chain of Cholinesterases; ACHE & BCHE (Homo sapiens) (P22303 whole entry, looked up): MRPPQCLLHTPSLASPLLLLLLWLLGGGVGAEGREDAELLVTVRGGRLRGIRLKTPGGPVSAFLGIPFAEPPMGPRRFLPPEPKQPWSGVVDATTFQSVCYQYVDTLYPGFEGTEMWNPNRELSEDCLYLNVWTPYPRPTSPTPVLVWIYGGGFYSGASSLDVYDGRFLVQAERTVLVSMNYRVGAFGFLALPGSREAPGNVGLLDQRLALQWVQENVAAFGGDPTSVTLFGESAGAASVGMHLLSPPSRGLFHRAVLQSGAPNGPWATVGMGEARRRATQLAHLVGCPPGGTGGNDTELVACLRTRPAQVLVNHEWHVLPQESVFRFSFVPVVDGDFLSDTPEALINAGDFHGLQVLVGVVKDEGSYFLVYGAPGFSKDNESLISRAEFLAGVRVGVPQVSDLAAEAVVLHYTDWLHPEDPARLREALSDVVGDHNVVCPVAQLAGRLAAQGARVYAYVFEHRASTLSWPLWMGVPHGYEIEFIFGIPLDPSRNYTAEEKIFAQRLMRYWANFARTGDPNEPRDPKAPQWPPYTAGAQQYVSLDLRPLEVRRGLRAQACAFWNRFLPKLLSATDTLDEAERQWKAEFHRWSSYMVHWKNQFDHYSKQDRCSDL

Row | Structure (SMILES) | Ratio [1] | IC50 (Acetylcholinesterase) [nM]
1 | CCCCCCCNC(=O)Oc1cccc(CN(C)CCCOc2ccc3ccc(=O)oc3c2)c1 | 5 | 2
2 | CNC(=O)Oc1cccc(CN(C)CCCCCOc2ccc3c(=O)c4ccccc4oc3c2)c1 | 101 | > 100
3 | CCCCNC(=O)Oc1cccc(CN(C)CCCOc2ccc3c(=O)c4cccnc4oc3c2)c1 | 2.7 | 70
4 | CNC(=O)Oc1cccc(CN(C)CCCOc2ccc3ccc(=O)oc3c2)c1 | 0.6 | 1.5
5 | CNC(=O)Oc1cccc(CN(C)CCCOc2ccc3c(=O)cc(-c4ccccc4)oc3c2)c1 | 8.2 | 0.6
6 | CN(CCCOc1ccc2c(=O)c3ccccc3oc2c1)Cc1cccc(OC(=O)Nc2ccccc2)c1 | 71.4 | > 1000
